In ChEMBL document CHEMBL1147237, “Two new epimeric pairs of acetogenins bearing a carbonyl group from Annona cherimolia seeds” (J Nat Prod, 2003):
Converted amounts (≈) assume the structure as drawn.

Legend:
PC-3 = assay: Cytotoxicity against human PC3 cells after 7 days by MTT assay; type: functional; details: PC-3, 168 h, read-out: LD50 (the source's name)
Outline: (§1)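 Seven-day in vitro MTT cytotoxicity assay run by a cancer-center cell culture laboratory under standard protocols, using A-549 (human lung carcinoma), MCF-7 (human breast carcinoma), HT-29 (human colon adenocarcinoma), A-498 (human kidney carcinoma) and PC-3 (human prostate) cells. Isolated compounds were tested.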

[1] = (§2) Toxicity in brine shrimp larvae; type: organism-based; details: artemia, in vivo
MCF7 = assay: Cytotoxicity against human MCF7 cells after 7 days by MTT assay; type: functional; details: MCF7, 168 h, read-out: LD50 (the source's name); outline: as §1
MIA PaCa-2 = assay: Cytotoxicity against human MIAPaCa2 cells after 7 days by MTT assay; type: functional; details: MIA PaCa-2, 168 h, read-out: LD50 (the source's name)
A549 = assay: Cytotoxicity against human A549 cells after 7 days by MTT assay; type: functional; details: A549, 168 h, read-out: LD50 (the source's name); outline: as §1
HT-29 = assay: Cytotoxicity against human HT-29 cells after 7 days by MTT assay; type: functional; details: HT-29, 168 h, read-out: LD50 (the source's name); outline: as §1
A498 = assay: Cytotoxicity against human A498 cells after 7 days by MTT assay; type: functional; details: A498, 168 h, read-out: LD50 (the source's name); outline: as §1
Artemia = assay: as §2; type: organism-based; details: in vivo

Row | SMILES | CC50 (PC-3) | LC50 [1] | CC50 (MCF7) | CC50 (MIA PaCa-2) | CC50 (A549) | CC50 (HT-29) | CC50 (A498) | LC50 (Artemia)
1 | CCCCCCCCCCCC[C@@H](O)[C@H]1CC[C@H]([C@H](O)CCCC(=O)CCCCCCCCC2=CC(C)(O)OC2=O)O1 (mixture of isomers) | 0.198 µg/mL | 0.375 µg/mL | 0.303 µg/mL | 0.00312 µg/mL | 1.26 µg/mL | 0.193 µg/mL | 0.93 µg/mL | 
2 | CCCCCCCCCCCC[C@@H](O)[C@H]1CC[C@H]([C@H](O)CCCC(=O)CCCCCC[C@@H](O)CC2=CC(C)(O)OC2=O)O1 (mixture of isomers) [ANNOMOLON B/34-EPI-ANNOMOLON B] | 0.0553 µg/mL |  | 0.047 µg/mL | 0.00748 µg/mL | 1.37 µg/mL | 0.0719 µg/mL | 0.377 µg/mL | 7 ×10⁻² ug/ml
3 | COc1cccc2c1C(=O)c1c(O)c3c(c(O)c1C2=O)C[C@@](O)(C(=O)CO)C[C@@H]3O[C@H]1C[C@H](N)[C@H](O)[C@H](C)O1 [DOXORUBICIN] | 0.0502 µg/mL (≈ 0.0924 µM) |  | 0.0182 µg/mL (≈ 0.0335 µM) | 0.00262 µg/mL (≈ 0.00482 µM) | 0.00113 µg/mL (≈ 0.00208 µM) | 0.0128 µg/mL (≈ 0.0235 µM) | 0.00226 µg/mL (≈ 0.00416 µM) | 
